Hits are enriched below; roughly 1.4% of the tested compounds scored in any of these assays.
MT1-MMP act inh: blockers of MT1-MMP proenzyme processing, primary screen, HT1080 RFP-PRO-GFP cells, GFP/RFP fluorescence; actives 0.061% (n = 360,000); GFP/RFP ratio change, % at 20 µM; GFP/RFP ratio fluorescence, overnight; percent of plate control window, DMSO zero; Matrix metalloproteinase-14 (Homo sapiens), P50281;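 active means GFP/RFP ratio change of at least 30% with cell ATP level not reduced by more than half and red fluorescence within 50% of control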
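Assay system: RFP-PRO-GFP reporter HT1080 cells; read-out basis: GFP/RFP fluorescence ratio; benchmarks: DMSO wells and RFP-L50D-GFP cells; doses: 20 µM single dose, 1% DMSO; schedule: overnight cell settling, then overnight compound exposure, 37 °C, 5% CO2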
DDE Tn7 FP inh: inhibitors of Tn7 peptide binding to fibrin DD(E), primary screen, biochemical, fluorescence polarization, human fibrin, Tn7 probe; Fibrinogen beta chain (Homo sapiens), P02675; FP displacement of FITC-Tn7 peptide from fibrin DD(E); 0% = median of compound wells per plate; inhibition, % at 8.3 µM; actives 0.13% (n = 370,000);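 active means inhibition above the mean of compounds falling within the control limits plus 3 SD of them, cut at about 14% in these data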;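 further: 0% = plate median of compound wells and 100% = 10 µM Aha-Tn7 peptide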
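Assay system: human fibrin DD(E). Input: DD(E) 2 µM final. Medium: Tris buffer with calcium and detergent, pH 7.8. Compound dosing: single point at 8.3 µM. Timing: 10 min plus 3 h, room temperature. Technique: fluorescence polarization of the labelled Tn7 tracer. Read-out: percent inhibition. Replicates: singlicate testing.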
DAGLB inh: DAGLB lipase inhibitors, primary screen, biochemical, fluorescence, HTS | HEK293T DAGLB membrane lysate, EnzChek fluorogenic substrate | actives 0.059% (n = 340,000) | AID 504411, 2011 | Diacylglycerol lipase-beta (Homo sapiens), Q8NCG7 | inhibition, % at 5.17 µM; in the data active means inhibition above about 34%;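 further: 0% = enzyme with vehicle and 100% = wells lacking enzyme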
Target sequence (Q8NCG7 whole entry, looked up): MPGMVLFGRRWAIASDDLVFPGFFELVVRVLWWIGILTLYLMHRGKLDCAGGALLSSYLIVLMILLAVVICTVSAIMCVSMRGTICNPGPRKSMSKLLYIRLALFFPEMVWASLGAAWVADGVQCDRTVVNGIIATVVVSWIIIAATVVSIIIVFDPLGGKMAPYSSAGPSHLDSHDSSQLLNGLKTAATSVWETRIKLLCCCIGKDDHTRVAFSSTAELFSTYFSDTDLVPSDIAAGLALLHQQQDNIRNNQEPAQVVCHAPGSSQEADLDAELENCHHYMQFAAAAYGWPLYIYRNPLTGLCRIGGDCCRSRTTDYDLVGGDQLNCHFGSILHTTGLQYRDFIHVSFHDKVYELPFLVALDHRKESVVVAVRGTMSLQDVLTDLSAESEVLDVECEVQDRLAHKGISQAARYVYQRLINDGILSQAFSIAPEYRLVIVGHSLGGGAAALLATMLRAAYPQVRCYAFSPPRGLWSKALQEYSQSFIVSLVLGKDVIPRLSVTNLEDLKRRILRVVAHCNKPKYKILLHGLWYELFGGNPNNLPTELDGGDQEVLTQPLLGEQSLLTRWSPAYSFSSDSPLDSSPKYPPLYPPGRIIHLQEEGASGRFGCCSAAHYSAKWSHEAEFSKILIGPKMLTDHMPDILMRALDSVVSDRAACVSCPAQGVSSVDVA
H9c2 TAG inh: inhibitors of triacylglycerol accumulation, primary screen, cell-based, uHTS, fluorescence, H9c2. actives 0.66% (n = 230,000). H9c2 cells, Nile Red lipid (TAG) fluorescence; cells loaded with 200 µM oleic acid. inhibition, % at 12.5 µM;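 active means pattern-corrected inhibition of lipid staining of at least 50% with the nuclear-stain viability signal not falling by more than 50%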;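 further: 0% = DMSO wells and 100% = triacsin C control wells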
Tn6 DDE FP: inhibitors of Tn6 peptide binding to fibrin DD(E), primary screen, biochemical, fluorescence polarization, human fibrin, Tn6 probe; AID 720509, 2013; Fibrinogen beta chain (Homo sapiens), P02675; Fibrin DD(E) TRITC-Tn6 fluorescence polarization displacement; actives 0.21% (n = 370,000); inhibition, % at 8.3 µM;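 active means inhibition above a per-campaign cutoff: mean of compounds within control limits plus 3 SD, cut at about 15% in these data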;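 further: 0% = median of all compound wells on the plate and 100% = blocking peptide control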
Cardio protect: cardioprotection against H2O2-induced cell death, primary screen, uHTS, H9c2 cells, ATPLite luminescence | H9c2 cardiomyocytes, H2O2 injury protection, 2 h | protection from H2O2 cell death, % at 20 µM | actives 0.63% (n = 360,000);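 active means compounds giving at least 50% protection of heart cells from peroxide-induced death in the single-dose screen, raw or plate-pattern-corrected value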;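 further: 0% = DMSO wells with peroxide and 100% = DMSO wells without peroxide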
Active calls of the source: *.

Screening COc1cc2c(cc1OC)CN(CC(=O)Nc1ccccc1C#N)CC2 returned MT1-MMP act inh -1.5, DDE Tn7 FP inh 6.4, DAGLB inh 0.7, H9c2 TAG inh 17.8, Tn6 DDE FP -3.5 and Cardio protect 74.2*.
Screening O=C(Cc1n[nH]c(=O)c2ccccc12)OCC(=O)c1ccc(F)c(F)c1 returned MT1-MMP act inh 4.3, DDE Tn7 FP inh -5.2, DAGLB inh -0.4, H9c2 TAG inh 7.9, Tn6 DDE FP -5.9 and Cardio protect 27.1.
Screening CN(C)C(=O)/C=C\c1cn(-c2ccccc2)nc1-c1ccc2c(c1)OCCO2 returned MT1-MMP act inh 0.5, DDE Tn7 FP inh -7.3, DAGLB inh -2.6, H9c2 TAG inh 12.0, Tn6 DDE FP -0.5 and Cardio protect 51.7*.
Screening O=C1Nc2cnc(Cl)nc2Nc2ccccc21 returned MT1-MMP act inh -1.6, DDE Tn7 FP inh 3.9, Tn6 DDE FP -6.0 and Cardio protect 56.2*.
`O=S(=O)(c1cccs1)N1CCC(c2cn3ccccc3n2)CC1` gave DDE Tn7 FP inh 3.0 and Tn6 DDE FP 5.0.
FC(F)(F)c1cc(CCN2CCNC[C@@H]2CC2CCCCC2)cc(C(F)(F)F)c1 was read as MT1-MMP act inh -2.7, DDE Tn7 FP inh 0.9, DAGLB inh -1.5, H9c2 TAG inh 137.5*, Tn6 DDE FP 0.2 and Cardio protect -26.0.
For C[C@@H]1/C=C/CC(=O)N[C@H](c2ccccc2)[C@H](C)/C=C/CC(=O)N[C@@H]1c1ccccc1 the results were DDE Tn7 FP inh 7.5 and Tn6 DDE FP 0.6.
`Cc1nn(-c2ccccc2)c2c1C(c1ccc(O)c(O)c1)N1C(=N2)C(Nc2ccccc2)=Nc2ccccc21` (centres undefined) gave MT1-MMP act inh 3.4, DDE Tn7 FP inh -3.6, DAGLB inh 3.4, H9c2 TAG inh 13.1, Tn6 DDE FP -4.4 and Cardio protect 25.9.
`Brc1ccc(-c2nn3c(-c4ccccc4)nnc3s2)o1` gave DDE Tn7 FP inh -5.2 and Tn6 DDE FP 0.0.
`CCCCCC(=O)N/N=C(\C)c1ccccn1` gave MT1-MMP act inh 3.0, DDE Tn7 FP inh -6.6, DAGLB inh -4.0, Tn6 DDE FP 1.5 and Cardio protect 61.2*.
Screening O=C(N[C@@H](Cc1ccccc1)C(=O)NCP(=O)(O)OC(Cc1ccccc1)C(=O)O)OCc1ccccc1 (some centres undefined) returned DDE Tn7 FP inh -1.1 and Tn6 DDE FP 3.6.
For CCC(C)[C@H](NC(=O)NCc1ccc(Cl)cc1)C(=O)O (some centres undefined) the results were MT1-MMP act inh 3.7, DDE Tn7 FP inh -3.4, DAGLB inh 2.0, H9c2 TAG inh 0.3, Tn6 DDE FP 8.5 and Cardio protect 1.9.
Screening O=C(N/C=C/n1cnc2cc(C(F)(F)F)ccc21)c1ccc(F)cc1 returned MT1-MMP act inh -3.3, DDE Tn7 FP inh -1.3, DAGLB inh 2.2, H9c2 TAG inh -4.6, Tn6 DDE FP -3.1 and Cardio protect -13.3.
CC(C)OCCCNC(=O)CCC(=O)NNc1nc2ccccc2c2nc(-c3ccccc3)nn12 was read as MT1-MMP act inh 5.2, DDE Tn7 FP inh 3.2, DAGLB inh -5.6, Tn6 DDE FP -0.3 and Cardio protect 84.4*.
`O=C(NCCCn1ccnc1)c1cccc(Br)c1` gave MT1-MMP act inh 4.2, DDE Tn7 FP inh -6.5, DAGLB inh -1.5, Tn6 DDE FP 6.0 and Cardio protect -0.3.
`COc1ccc(S[C@]2(C(=O)N3CCN(C(C)=O)CC3)CC(=O)N(C(=O)/C=C/c3ccccc3)[C@@H]2c2ccc(OC)cc2)cc1` gave DDE Tn7 FP inh 2.3 and Tn6 DDE FP 3.3.
O=C1Nc2ccccc2Nc2ccccc21 was read as MT1-MMP act inh 0.8, DDE Tn7 FP inh 1.5, DAGLB inh 3.6, Tn6 DDE FP -5.1 and Cardio protect 18.0.

High-throughput results (PubChem)
